Results published in article PMC2795045 (Chemico-biological interactions, 2010).
Read-outs that look alike come from different tables or passages of the source.

Assays:
XLK-WG cells [1] = assay: CYP1A6/CYP1A7 mRNA induction in XLK-WG cells by quantitative RT-PCR; type: cell-based, Xenopus laevis
CYP1A [2] = assay: CYP1A activity; type: cell-based, Xenopus laevis; conditions: Xenopus laevis
XLK-WG cells [3] = assay: CYP1A activity; type: cell-based, Xenopus laevis; conditions: XLK-WG cells, at the concentration of maximum response
CYP1A1 = CYP1A1 mRNA induction in Hepa1c1c7 cells by quantitative RT-PCR; type: cell-based, mouse; conditions: mouse, EC50 for CYP1A1 mRNA induction, 3 hours exposure, qRT-PCR, ± SE
Hepa1c1c7 cells [4] = assay: as above; type: cell-based, mouse; conditions: read-out: EC50 for CYP1A1 mRNA induction, 3 hours exposure, qRT-PCR, ± SE
Hepa1c1c7 cells [5] = assay: CYP1A activity; type: cell-based, mouse; conditions: for maximum EROD activity in Hepa1c1c7 cells relative to XLK-WG cells / maximum EROD activity induced: 3 hour treatment; for maximum EROD activity induced: ± SE
CYP1A6 (Xl.1692) mRNA [6] = assay: Affymetrix expression microarray of XLK-WG cells; type: cell-based, Xenopus laevis; conditions: Xenopus laevis
CYP1A7 (Xl.1220) mRNA [7] = assay: Affymetrix expression microarray of XLK-WG cells; type: cell-based, Xenopus laevis; conditions: Xenopus laevis
XLK-WG cells [8] = assay: Affymetrix expression microarray of XLK-WG cells; type: cell-based, Xenopus laevis; conditions: for Genes altered ≥ 2-fold: Induced / Genes altered ≥ 2-fold: Repressed / Genes altered (p ≤ 0.01): Induced / Genes altered (p ≤ 0.01): Repressed: 3 hours, number of genes; for Genes altered (p ≤ 0.01): Induced / Genes altered (p ≤ 0.01): Repressed: no two-fold cutoff; for fold induction at 0.1 µM: Xenopus laevis, 3 h
CYP1A6 (Xl.1692) mRNA [9] = assay: qRT-PCR of selected altered transcripts in XLK-WG cells; type: cell-based, Xenopus laevis; conditions: Xenopus laevis
CYP1A7 (Xl.1220) mRNA [10] = assay: as above; type: cell-based, Xenopus laevis; conditions: Xenopus laevis
XLK-WG cells [11] = assay: as above; type: cell-based, Xenopus laevis; conditions: XLK-WG cells, relative to vehicle-treated control; for Xl.14954 (similar to voltage-gated potassium channel subunit MiRP4.1) fold induction, qRT-PCR: table row r10; for Xl.14954 fold induction, qRT-PCR: table row r16
CYP1A [12] = assay: CYP1A activity; type: cell-based, mouse; conditions: mouse
XLK-WG cells [13] = assay: Semi-quantitative RT-PCR of AHR pathway transcripts in XLK-WG cells; type: cell-based, Xenopus laevis; conditions: 100 nM TCDD, 24 hours
How it was run: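 XLK-WG cells were kept in the dark at 29 °C and 5% CO2 in RPMI-1640 with 20% FBS, then grown to near confluence. They were exposed for 24 h to 100 nM TCDD or DMSO vehicle (0.25% final). Total RNA was column-extracted, and RT-PCR covered CYP1A6, CYP1A7, AHR1α, AHR1β, ARNT1 and ARNT2. Cycling was 95 °C/1 min; 43 cycles of […], 50 °C/30 sec, 72 °C/60 sec; then 72 °C/7 min. A no-RT control was included.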

[14] = read-out: Hypothetical protein MCG81225 (similar to Zn-finger protein 410; Xl.16594) fold induction, Microarray

O=Cc1c2[nH]c3ccccc3c2cc2[nH]c3ccccc3c12 [FICZ, 6-formylindolo[3,2-b]carbazole]
CYP1A6/7 mRNA quantities after 3 hours exposure relative to 24 hours exposure (XLK-WG cells [1]): up to 5 fold
CYP1A7 mRNA induction after 3 hours relative to after 24 hours (XLK-WG cells [1]; highest dosage of FICZ): 5 fold
EC50 (CYP1A [2]; EC50 of induced CYP1A activity (EROD), XLK-WG cells, 3 hour exposure, ± SE): 0.56 ± 0.15 nM
rise of induced CYP1A activity with 24 hours versus 3 hour exposure (XLK-WG cells [3]): more than 20 fold
EC50 (CYP1A1): ~0.06 nM
EC50 (Hepa1c1c7 cells [4]): 0.07 ± 0.02 nM
maximum EROD activity in Hepa1c1c7 cells relative to XLK-WG cells (Hepa1c1c7 cells [5]): ~ 20 fold
EROD EC50 after 24 hours relative to EC50 after 3 hours (Hepa1c1c7 cells [5]; Hepa1c1c7 cells): ~ 50 fold
maximum EROD activity induced (Hepa1c1c7 cells [5]; Hepa1c1c7 cells): 8.83 ± 2.72 pmol • mg protein^−1 • min^−1
fold induction at 0.1 µM (CYP1A6 (Xl.1692) mRNA [6]): 2.1
fold induction at 0.1 µM (CYP1A7 (Xl.1220) mRNA [7]): 16.1
number of transcripts with altered expression in excess of TCDD (XLK-WG cells [8]; XLK-WG cells, 100 nM): 105
Genes altered ≥ 2-fold: Induced (XLK-WG cells [8]; XLK-WG cells, 100 nM): 24
Genes altered ≥ 2-fold: Repressed (XLK-WG cells [8]; XLK-WG cells, 100 nM): 2
Genes altered (p ≤ 0.01): Induced (XLK-WG cells [8]; XLK-WG cells, 100 nM): 113
Genes altered (p ≤ 0.01): Repressed (XLK-WG cells [8]; XLK-WG cells, 100 nM): 35
fold induction at 0.1 µM (XLK-WG cells [8]; [14]): 1.3
fold induction at 0.1 µM (XLK-WG cells [8]; read-out: KCNE5.1: voltage-gated potassium channel subunit MiRP4.1 (Xl.16370) fold induction, Microarray): 2
fold induction at 0.1 µM (XLK-WG cells [8]; read-out: MGC52735:similar to gap-jct protein alpha-7 (Xl.3337) fold induction, Microarray): 5.2
fold induction at 0.1 µM (XLK-WG cells [8]; read-out: MGC85390 (Xl.23887; similar to RAB 40B, RAS oncogene family) fold induction, Microarray): 2.1
fold induction at 0.1 µM (XLK-WG cells [8]; read-out: Peripheral Myelin protein 22 (Xl.11939/Xl.14729) fold induction, Microarray): 2.2
fold induction at 0.1 µM (XLK-WG cells [8]; read-out: SYNE 1 (Xl. 14119) fold induction, Microarray): 6.7
fold induction at 0.1 µM (XLK-WG cells [8]; read-out: Xl.13754 (similar to C219-reactive peptide) fold induction, Microarray): 3.1
fold induction at 0.1 µM (XLK-WG cells [8]; read-out: Xl.14584 (similar to gastrula-specific protein kinase) fold induction, Microarray): 2.9
fold induction at 0.1 µM (XLK-WG cells [8]; read-out: Xl.14954 (similar to voltage-gated potassium channel subunit MiRP4.1) fold induction, Microarray): 3.1
fold induction at 0.1 µM (XLK-WG cells [8]; read-out: Xl.14954 fold induction, Microarray): 2.1
fold induction at 0.1 µM (XLK-WG cells [8]; read-out: Xl.25142 fold induction, Microarray): 2.1
fold induction at 0.1 µM (XLK-WG cells [8]; read-out: Xl.7783 fold induction, Microarray): 5.9
fold induction (CYP1A6 (Xl.1692) mRNA [9]): 455
fold induction (CYP1A7 (Xl.1220) mRNA [10]): 412
Hyaluronidase 2 (Xl.6247/Xl.16152) fold induction, qRT-PCR (XLK-WG cells [11]): 2.7 fold
Hypothetical protein MCG81225 (similar to Zn-finger protein 410; Xl.16594) fold induction, qRT-PCR (XLK-WG cells [11]): 3.5 fold
KCNE5.1: voltage-gated potassium channel subunit MiRP4.1 (Xl.16370) fold induction, qRT-PCR (XLK-WG cells [11]): 1.6 fold
MGC52735:similar to gap-jct protein alpha-7 (Xl.3337) fold induction, qRT-PCR (XLK-WG cells [11]): 304 fold
Peripheral Myelin protein 22 (Xl.11939/Xl.14729) fold induction, qRT-PCR (XLK-WG cells [11]): 1.0 fold
SYNE 1 (Xl. 14119) fold induction, qRT-PCR (XLK-WG cells [11]): 106 fold
Xl.13754 (similar to C219-reactive peptide) fold induction, qRT-PCR (XLK-WG cells [11]): 4.6 fold
Xl.14584 (similar to gastrula-specific protein kinase) fold induction, qRT-PCR (XLK-WG cells [11]): 10.6 fold
Xl.25142 fold induction, qRT-PCR (XLK-WG cells [11]): 1.8 fold
Xl.7783 fold induction, qRT-PCR (XLK-WG cells [11]): 4.3 fold
Xl.14954 (similar to voltage-gated potassium channel subunit MiRP4.1) fold induction, qRT-PCR (XLK-WG cells [11]): 9.5 fold
Xl.14954 fold induction, qRT-PCR (XLK-WG cells [11]): 1.9 fold

Clc1cc2c(cc1Cl)Oc1cc(Cl)c(Cl)cc1O2 [TCDD, 2,3,7,8-tetrachlorodibenzo-p-dioxin]
EC50 at 3 h (CYP1A [2]): 10.5 ± 3.17 nM
EC50 at 24 h (CYP1A [2]): ≥ 95 nM
rise of induced CYP1A activity with 24 hours versus 3 hour exposure (XLK-WG cells [3]): more than 20 fold
EC50 at 3 h (CYP1A1): ~0.06 nM
EC50 (Hepa1c1c7 cells [4]): 0.05 ± 0.02 nM
EC50 at 3 h (CYP1A [12]): 0.03 ± 0.01 nM
EC50 at 24 h (CYP1A [12]): 0.01 ± 0.002 nM
maximum EROD activity in Hepa1c1c7 cells relative to XLK-WG cells (Hepa1c1c7 cells [5]): ~ 40 fold
maximum EROD activity induced (Hepa1c1c7 cells [5]; Hepa1c1c7 cells): 13.41 ± 4.61 pmol • mg protein^−1 • min^−1
fold induction at 3 h, 0.1 µM (CYP1A6 (Xl.1692) mRNA [6]): 1.7
fold induction at 3 h, 0.1 µM (CYP1A7 (Xl.1220) mRNA [7]): 6.7
Genes altered ≥ 2-fold: Induced (XLK-WG cells [8]; XLK-WG cells, 100 nM): 3
Genes altered ≥ 2-fold: Repressed (XLK-WG cells [8]; XLK-WG cells, 100 nM): 1
Genes altered (p ≤ 0.01): Induced (XLK-WG cells [8]; XLK-WG cells, 100 nM): 31
Genes altered (p ≤ 0.01): Repressed (XLK-WG cells [8]; XLK-WG cells, 100 nM): 12
fold induction at 0.1 µM (XLK-WG cells [8]; [14]): 1.3
fold induction at 3 h, 100 nM (CYP1A6 (Xl.1692) mRNA [9]): 427
fold induction at 3 h, 100 nM (CYP1A7 (Xl.1220) mRNA [10]): 320
Hyaluronidase 2 (Xl.6247/Xl.16152) fold induction, qRT-PCR (XLK-WG cells [11]): 1.6 fold
Hypothetical protein MCG81225 (similar to Zn-finger protein 410; Xl.16594) fold induction, qRT-PCR (XLK-WG cells [11]): 3.2 fold
KCNE5.1: voltage-gated potassium channel subunit MiRP4.1 (Xl.16370) fold induction, qRT-PCR (XLK-WG cells [11]): 2.0 fold
MGC52735:similar to gap-jct protein alpha-7 (Xl.3337) fold induction, qRT-PCR (XLK-WG cells [11]): 69.1 fold
MGC85390 (Xl.23887; similar to RAB 40B, RAS oncogene family) fold induction, qRT-PCR (XLK-WG cells [11]): 2.0 fold
Peripheral Myelin protein 22 (Xl.11939/Xl.14729) fold induction, qRT-PCR (XLK-WG cells [11]): 1.1 fold
SYNE 1 (Xl. 14119) fold induction, qRT-PCR (XLK-WG cells [11]): 8.4 fold
Xl.13754 (similar to C219-reactive peptide) fold induction, qRT-PCR (XLK-WG cells [11]): 2.2 fold
Xl.14584 (similar to gastrula-specific protein kinase) fold induction, qRT-PCR (XLK-WG cells [11]): 10.1 fold
Xl.25142 fold induction, qRT-PCR (XLK-WG cells [11]): 0.9 fold
Xl.7783 fold induction, qRT-PCR (XLK-WG cells [11]): 2.0 fold
Xl.14954 (similar to voltage-gated potassium channel subunit MiRP4.1) fold induction, qRT-PCR (XLK-WG cells [11]): 6.6 fold
Xl.14954 fold induction, qRT-PCR (XLK-WG cells [11]): 3.0 fold
CYP1A6 and CYP1A7 mRNA expression, semi-quantitative RT-PCR (XLK-WG cells [13]): up regulation of CYP1A6 and CYP1A7 mRNAs
